Measurements reported in ChEMBL document CHEMBL4364248, “Discovery of 1,2,4-oxadiazole-Containing hydroxamic acid derivatives as histone deacetylase inhibitors potential application in cancer therapy” (Eur J Med Chem, 2019).

Experiments:
Histone deacetylase 1 = Histone deacetylase 1 (Homo sapiens, UniProt Q13547); experiment: Inhibition of recombinant full length HDAC1 (unknown origin) using Ac-peptide-AMC as substrate after 1 hr by fluorescence assay
MCF7 = experiment: Antiproliferative activity against human MCF7 cells after 72 hrs by MTT assay; format: functional, cell-based; conditions: MCF7, 72 h
MDA-MB-231 = experiment: Antiproliferative activity against human MDA-MB-231 cells after 72 hrs by MTT assay; format: functional, cell-based; conditions: MDA-MB-231, 72 h
JeKo-1 [1] = experiment: Cell cycle arrest in human JeKo1 cells assessed as accumulation at G1 phase at 100 nM after 24 hrs by propidium iodide staining based flow cytometric analysis (reference value: 63.16 %); format: functional
Ramos = experiment: Antiproliferative activity against human Ramos cells after 72 hrs by MTT assay; format: functional, cell-based
[2] = target: Histone deacetylase 1/2/3 (Homo sapiens) (UniProt Q13547+O15379+Q92769); experiment: Inhibition of HDAC1/2/3 in human MM1S cells assessed as increase in H3 acetylation after 6 hrs by Western blot analysis; format: cell-based
JeKo-1 [3] = experiment: Cell cycle arrest in human JeKo1 cells assessed as accumulation at S phase at 100 nM after 24 hrs by propidium iodide staining based flow cytometric analysis (reference value: 26.13 %); format: functional
[4] = Volume of distribution at steady state in Sprague-Dawley rat at 5 mg/kg, iv measured upto 24 hrs by LC-MS/MS analysis; format: ADME, organism-based; conditions: in vivo, read-out: Vdss
Procedure, shortened: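 SD rats (200-250 g), six per time point, given 5 mg/kg as a tail-vein bolus or orally. Blood was taken by cardiac puncture before dosing and at 5, 15, 30, 45 min and 1, 2, 4, 6, 8, 10, 12 and 24 h. Plasma was spun at 4000 g for 15 min at 4 °C and stored at -80 °C. Analysis was LC-MS/MS with multiple-reaction monitoring, followed by noncompartmental analysis.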

[5] = target: T1, Protein deacetylase HDAC6 (Homo sapiens) (UniProt Q9UBN7); experiment: Inhibition of HDAC6 in human MM1S cells assessed as increase in alpha tubulin acetylation after 6 hrs by Western blot analysis; format: cell-based
T1 sequence (whole entry): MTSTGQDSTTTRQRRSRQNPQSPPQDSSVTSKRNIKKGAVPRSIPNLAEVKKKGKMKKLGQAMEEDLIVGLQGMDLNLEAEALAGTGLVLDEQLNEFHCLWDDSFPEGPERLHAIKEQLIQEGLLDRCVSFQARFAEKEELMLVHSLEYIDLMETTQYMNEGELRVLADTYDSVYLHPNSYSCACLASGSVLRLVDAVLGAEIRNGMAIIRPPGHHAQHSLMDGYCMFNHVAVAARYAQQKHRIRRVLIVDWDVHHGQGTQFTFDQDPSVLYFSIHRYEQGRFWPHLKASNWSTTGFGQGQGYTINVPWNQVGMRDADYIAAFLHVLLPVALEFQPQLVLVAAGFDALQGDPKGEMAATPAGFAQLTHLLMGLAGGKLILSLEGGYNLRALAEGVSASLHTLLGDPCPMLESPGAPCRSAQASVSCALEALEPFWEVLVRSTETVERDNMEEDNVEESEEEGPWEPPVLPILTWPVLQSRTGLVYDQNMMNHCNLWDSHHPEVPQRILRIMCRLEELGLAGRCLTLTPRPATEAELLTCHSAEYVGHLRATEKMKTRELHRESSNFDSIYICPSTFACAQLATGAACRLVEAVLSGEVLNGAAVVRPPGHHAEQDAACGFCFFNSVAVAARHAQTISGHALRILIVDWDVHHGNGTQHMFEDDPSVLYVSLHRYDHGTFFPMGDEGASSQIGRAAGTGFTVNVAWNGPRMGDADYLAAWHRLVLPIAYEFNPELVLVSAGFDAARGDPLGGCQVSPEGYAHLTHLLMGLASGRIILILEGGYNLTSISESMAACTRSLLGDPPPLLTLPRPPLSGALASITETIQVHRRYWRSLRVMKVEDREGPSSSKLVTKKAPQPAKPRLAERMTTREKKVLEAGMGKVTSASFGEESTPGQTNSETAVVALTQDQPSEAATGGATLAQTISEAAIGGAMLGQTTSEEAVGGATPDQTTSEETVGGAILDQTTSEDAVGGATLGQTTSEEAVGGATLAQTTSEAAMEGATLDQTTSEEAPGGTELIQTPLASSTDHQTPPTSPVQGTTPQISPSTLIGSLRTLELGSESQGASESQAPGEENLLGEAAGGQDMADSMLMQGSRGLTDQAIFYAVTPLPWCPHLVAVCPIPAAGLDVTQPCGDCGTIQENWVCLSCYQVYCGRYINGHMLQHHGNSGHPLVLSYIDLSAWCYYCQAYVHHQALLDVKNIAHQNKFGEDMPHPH

JeKo-1 [6] = experiment: Induction of apoptosis in human JeKo1 cells assessed as early apoptotic cells at 1000 nM after 48 hrs by annexin V-FITC/propidium iodide staining-based flow cytometric method (reference value: 3.34 %); format: functional
Procedure, shortened: (§1)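 Jeko-1 cells were grown in RPMI-1640 with 10% FBS at 37 °C under 5% CO2. They were exposed to 0, 10, 100 or 1000 nM for 48 h, then apoptosis induction was analysed.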

Histone deacetylase 2 = Histone deacetylase 2 (Homo sapiens, UniProt Q92769); experiment: Inhibition of recombinant full length human HDAC2 expressed in sf9 insect cells using Ac-peptide-AMC as substrate after 1 hr by fluorescence assay; format: cell-based
Histone deacetylase 2, sequence (Q92769 whole entry): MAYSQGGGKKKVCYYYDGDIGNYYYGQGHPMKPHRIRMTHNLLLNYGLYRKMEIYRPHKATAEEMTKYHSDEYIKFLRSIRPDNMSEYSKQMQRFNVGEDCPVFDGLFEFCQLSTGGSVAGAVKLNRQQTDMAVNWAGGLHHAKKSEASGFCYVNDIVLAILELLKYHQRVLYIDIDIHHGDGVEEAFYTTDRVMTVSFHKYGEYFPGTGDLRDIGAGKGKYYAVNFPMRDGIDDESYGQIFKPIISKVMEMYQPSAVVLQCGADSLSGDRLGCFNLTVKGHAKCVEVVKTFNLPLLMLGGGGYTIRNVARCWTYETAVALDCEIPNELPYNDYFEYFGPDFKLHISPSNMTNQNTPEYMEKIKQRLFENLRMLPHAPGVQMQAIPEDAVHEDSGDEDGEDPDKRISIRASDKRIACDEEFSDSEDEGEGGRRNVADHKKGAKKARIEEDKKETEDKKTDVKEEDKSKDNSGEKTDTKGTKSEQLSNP

JeKo-1 [7] = experiment: Cell cycle arrest in human JeKo1 cells assessed as accumulation at S phase at 1000 nM after 24 hrs by propidium iodide staining based flow cytometric analysis (reference value: 26.13 %); format: functional
Daudi = experiment: Antitumour activity against human Daudi cells xenografted in NOD/SCID mouse assessed as reduction in tumour growth at 20 mg/kg, po treated on day 1,3 and 5 per week and measured for every 2 days; format: functional; conditions: read-out: TGI
Procedure, shortened: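 Daudi cells (107 in 100 µL serum-free RPMI 1640) were injected s.c. into the right flank of 5–6 week female NOD/SCID mice. At 100–200 mm3, mice were randomized six per group. Dosing was 10 mg/kg i.v. or 20 mg/kg p.o. in 8% HP-β-CD on days 1, 3 and 5 each week. Tumors were measured by caliper every 2 days, with TV = length × width² × 0.5.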

JeKo-1 [8] = experiment: Induction of apoptosis in human JeKo1 cells assessed as viable cells at 10 nM after 48 hrs by annexin V-FITC/propidium iodide staining-based flow cytometric method (reference value: 91.6 %); format: functional; conditions: JeKo-1, 48 h, read-out: Activity; procedure, shortened: as §1
A2780S = experiment: Antiproliferative activity against human A2780S cells after 72 hrs by MTT assay; format: functional, cell-based
[9] = Volume of distribution at steady state in Sprague-Dawley rat at 5 mg/kg, po measured upto 24 hrs by LC-MS/MS analysis; format: ADME, organism-based; conditions: in vivo
Procedure, shortened: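 SD rats (200-250 g), six per time point, given 5 mg/kg orally; blood drawn by cardiac puncture at 0, 5, 15, 30, 45 min and 1, 2, 4, 6, 8, 10, 12, 24 h, held on ice. Plasma separated by centrifugation (4000 g, 15 min, 4 °C), stored at -80 °C, assayed by LC-MS/MS in multiple-reaction monitoring mode; parameters from noncompartmental analysis.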

Histone deacetylase 1, sequence (Q13547 whole entry): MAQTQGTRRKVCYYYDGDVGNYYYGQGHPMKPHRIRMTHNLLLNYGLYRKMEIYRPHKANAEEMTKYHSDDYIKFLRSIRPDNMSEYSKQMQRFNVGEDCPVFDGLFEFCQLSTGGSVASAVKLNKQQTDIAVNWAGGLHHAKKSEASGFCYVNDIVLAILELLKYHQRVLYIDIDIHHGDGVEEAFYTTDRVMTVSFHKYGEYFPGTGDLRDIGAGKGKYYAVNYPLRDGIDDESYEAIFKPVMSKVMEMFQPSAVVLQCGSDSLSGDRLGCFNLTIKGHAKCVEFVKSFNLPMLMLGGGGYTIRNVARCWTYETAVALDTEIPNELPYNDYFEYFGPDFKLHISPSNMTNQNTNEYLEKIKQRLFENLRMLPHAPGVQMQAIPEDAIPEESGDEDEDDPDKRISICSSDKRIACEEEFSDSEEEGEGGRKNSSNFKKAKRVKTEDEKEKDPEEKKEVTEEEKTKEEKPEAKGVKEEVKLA

Q: For `Cc1ccc(CN2CCC(c3noc(CN(C)c4ncc(C(=O)NO)cn4)n3)CC2)cc1`, which IC50 (Histone deacetylase 1) is on record?
A: The IC50 was 1.8 nM.

Q: And the IC50 (MCF7)?
A: The IC50 was 14.4 nM.

Q: And the IC50 (MDA-MB-231)?
A: Its IC50 is 25.6 nM.

Q: What about the Activity (JeKo-1 [1]) of the same molecule?
A: Its Activity is 80.74%.

Q: What about the IC50 (Ramos) of the same molecule?
A: Its IC50 is 17.8 nM.

Q: And the inhibition [2]?
A: Its inhibition is “Dose-dependent effect”.

Q: And the Activity (JeKo-1 [3])?
A: The Activity was 8.5%.

Q: And the Vd [4]?
A: Its Vd is 6.33 L/kg.

Q: What about the inhibition [5] of the same molecule?
A: Its inhibition is “Dose-dependent effect”.

Q: And the Activity (JeKo-1 [6])?
A: Its Activity is 42.7%.

Q: And the IC50 (Histone deacetylase 2)?
A: The IC50 was 3.6 nM.

Q: And the Activity (JeKo-1 [7])?
A: The Activity was 12.82%.

Q: And the inhibition in vivo at 20 mg/kg (Daudi)?
A: Its inhibition in vivo at 20 mg/kg is 53.8%.

Q: And the viability at 0.01 µM (JeKo-1 [8])?
A: The viability at 0.01 µM was 91.8%.

Q: What about the IC50 (A2780S) of the same molecule?
A: The IC50 was 40 nM.

Q: What about the Vdss [9] of the same molecule?
A: The Vdss was 29.13 L/kg.
